Test results as given in ChEMBL document CHEMBL3994580, “A novel class of α-glucosidase and HMG-CoA reductase inhibitors from Ganoderma leucocontextum and the anti-diabetic properties of ganomycin I in KK-Ay mice” (Eur J Med Chem, 2017).
Activity calls are given as the source filed them. The calls are words filed in the database; no cut-off is given here.

Key:
[1] = target: T1, 3-hydroxy-3-methylglutaryl-coenzyme A reductase (Sus scrofa) (UniProt Q1W675); experiment: (§1) Inhibition of HMG-CoA reductase in pig liver microsomes using HMG-CoA as substrate preincubated for 5 mins followed by NADPH addition measured after 15 mins by colorimetric method
T1 sequence (whole entry): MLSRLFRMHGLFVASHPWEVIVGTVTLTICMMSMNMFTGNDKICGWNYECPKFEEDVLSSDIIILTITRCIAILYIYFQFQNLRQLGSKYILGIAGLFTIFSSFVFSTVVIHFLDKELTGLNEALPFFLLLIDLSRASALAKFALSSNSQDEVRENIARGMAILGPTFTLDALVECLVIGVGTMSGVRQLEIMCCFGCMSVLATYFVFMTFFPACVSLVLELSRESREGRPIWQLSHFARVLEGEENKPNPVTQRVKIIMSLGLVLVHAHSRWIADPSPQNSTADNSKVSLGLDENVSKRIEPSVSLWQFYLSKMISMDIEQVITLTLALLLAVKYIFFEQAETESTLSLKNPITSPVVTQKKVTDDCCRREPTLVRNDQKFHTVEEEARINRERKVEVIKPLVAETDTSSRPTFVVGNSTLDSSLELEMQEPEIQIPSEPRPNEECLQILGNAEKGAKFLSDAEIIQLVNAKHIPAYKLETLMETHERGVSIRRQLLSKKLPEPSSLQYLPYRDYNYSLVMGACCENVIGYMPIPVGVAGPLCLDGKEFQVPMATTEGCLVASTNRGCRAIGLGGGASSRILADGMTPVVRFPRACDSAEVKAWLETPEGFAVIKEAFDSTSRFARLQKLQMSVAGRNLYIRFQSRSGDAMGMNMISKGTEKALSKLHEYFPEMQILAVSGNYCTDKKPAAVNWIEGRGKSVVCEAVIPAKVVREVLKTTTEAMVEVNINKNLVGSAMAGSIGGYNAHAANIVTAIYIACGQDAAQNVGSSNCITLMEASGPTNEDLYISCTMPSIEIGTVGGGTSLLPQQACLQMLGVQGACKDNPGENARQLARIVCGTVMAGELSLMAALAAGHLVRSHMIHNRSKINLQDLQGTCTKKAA
Procedure, shortened: (§2)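 HMG-CoA reductase activity followed by absorbance at 340 nm. Blank had potassium phosphate buffer instead of enzyme, and control had buffer instead of compound. Percent inhibition calculated from blank-corrected OD.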

[2] = target: T2, 3-hydroxy-3-methylglutaryl-coenzyme A reductase (Sus scrofa, UniProt Q1W675); experiment: as §1; procedure, shortened: as §2
T2 sequence (Q1W675 whole entry): T1 sequence (whole entry)

[3] = Inhibition of baker's yeast alpha-glucosidase using p-nitrophenyl alpha-D-glucopyranoside as substrate preincubated for 10 mins followed by substrate addition measured for 15 mins; set-up: species or system Saccharomyces cerevisiae
Procedure, shortened: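 Baker's yeast α-glucosidase with pNPG, read at 405 nm. Control contained phosphate buffer in place of compound, and blank contained buffer in place of enzyme.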

[4] = Inhibition of alpha-glucosidase in rat small intestinal mucosa assessed as reduction in glucose production using p-nitrophenyl alpha-D-glucopyranoside as substrate measured after 40 mins by glucose oxidase assay
Procedure, shortened: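 Rat small intestinal mucosa enzyme. Compound in DMSO mixed with substrate (maltose, sucrose or pNPG) and enzyme in 0.1 M phosphate buffer pH 6.9, incubated 40 min. Glucose released measured by glucose oxidase kit at 550 nm. Blank lacked enzyme, control lacked compound. Percent inhibition calculated from blank-corrected OD.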

Mus musculus [5] = experiment: Antidiabetic activity in KK-Ay diabetic mouse model assessed as reduction in HbA1C level at 1 to 5 mg/kg/day administered via oral gavage once daily for 21 days; assay type: functional, organism-based
Mus musculus [6] = experiment: Toxicity in KK-Ay diabetic mouse model assessed as changes in body weight at 1 to 5 mg/kg/day administered via oral gavage once daily measured every 3 days during first two weeks of compound dosing; assay type: organism-based; settings: in vivo, 72 h
Procedure, shortened: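 In high-fat-fed KK-Ay mice gavaged once daily for 21 days, individual body weight and cage food consumption were recorded every 3 days. Mean ± SEM, n = 8.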

Mus musculus [7] = experiment: Antidiabetic activity in KK-Ay diabetic mouse model assessed as reduction in serum insulin level at 1 to 5 mg/kg/day administered via oral gavage once daily for 21 days; assay type: functional, organism-based
Procedure, shortened: (§3)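 Male KK-Ay mice (8 weeks old) on high-fat diet with water ad libitum, dosed by gavage once daily for 21 days (1 or 5 mg/kg test; rosiglitazone 10 mg/kg); female C57BL/6J mice as normal controls. Blood collected at study end. Serum lipids, insulin and glucose measured per cited method. ISI calculated from fasting blood glucose and fasting insulin. Mean ± SEM, n = 7-8.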

Mus musculus [8] = experiment: Antidiabetic activity in KK-Ay diabetic mouse model assessed as increase in insulin sensitivity index at 1 to 5 mg/kg/day administered via oral gavage once daily for 21 days; assay type: functional, organism-based; procedure, shortened: as §3
Mus musculus [9] = experiment: Antidiabetic activity in KK-Ay diabetic mouse model assessed as reduction in blood glucose level at 5 mg/kg/day administered via oral gavage once daily measured on day 19 at 30 to 60 mins post insulin challenge by insulin tolerance test; assay type: functional, organism-based
Procedure, shortened: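 ITT on day 19 of treatment: after 4 h fasting, insulin 0.6 U·kg-1 given intraperitoneally. Glycaemia was sampled from the tail tip before and at set times after injection, and the AUC was computed. Mean ± SEM, n = 8.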

Mus musculus [10] = experiment: Hypolipidemic activity in KK-Ay diabetic mouse model assessed as reduction in serum triglyceride level at 1 to 5 mg/kg/day administered via oral gavage once daily for 21 days; assay type: functional, organism-based; procedure, shortened: as §3
Mus musculus [11] = experiment: Hypolipidemic activity in KK-Ay diabetic mouse model assessed as reduction in serum total cholesterol level at 1 to 5 mg/kg/day administered via oral gavage once daily for 21 days; assay type: functional, organism-based; procedure, shortened: as §3
Mus musculus [12] = experiment: Hypolipidemic activity in KK-Ay diabetic mouse model assessed as reduction in serum LDL-C level at 1 to 5 mg/kg/day administered via oral gavage once daily for 21 days; assay type: functional, organism-based; procedure, shortened: as §3
Mus musculus [13] = experiment: Decrease in serum AST level in KK-Ay diabetic mouse model at 1 to 5 mg/kg/day administered via oral gavage once daily for 21 days; assay type: functional, organism-based; procedure, shortened: as §3
Mus musculus [14] = experiment: Decrease in hepatocyte hypertrophy in KK-Ay diabetic mouse model at 5 mg/kg/day administered via oral gavage once daily for 21 days by haematoxylin and eosin staining based microscopic or morphometric method; assay type: functional, organism-based
Procedure, shortened: (§4)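 At study end, liver and abdominal white adipose tissue were fixed in 10% formaldehyde PBS (pH 7.4), paraffin-embedded, sectioned and stained with haematoxylin/eosin. Sections were assessed by microscopy or morphometry at 20×.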

Mus musculus [15] = experiment: Decrease in lipid droplet accumulation in liver in KK-Ay diabetic mouse model at 5 mg/kg/day administered via oral gavage once daily for 21 days by haematoxylin and eosin staining based microscopic or morphometric method; assay type: functional, organism-based; procedure, shortened: as §4
Mus musculus [16] = experiment: Decrease in size of adipocytes in abdominal white adipose tissue in KK-Ay diabetic mouse model at 5 mg/kg/day administered via oral gavage once daily for 21 days by haematoxylin and eosin staining based microscopic or morphometric method; assay type: functional, organism-based; procedure, shortened: as §4
Mus musculus [17] = experiment: Acute toxicity in mouse assessed as coma up to 3 g/kg, po up to 14 days; settings: in vivo, 336 h
Mus musculus [18] = experiment: Acute toxicity in mouse assessed as effect on sleep up to 3 g/kg, po up to 14 days; settings: in vivo, 336 h
Mus musculus [19] = experiment: Acute toxicity in mouse assessed as effect on physical activity up to 3 g/kg, po up to 14 days; settings: in vivo, 336 h

CC(C)=CCC/C(C)=C/CCC1=C[C@H](c2cc(O)ccc2O)OC1=O
inhibition [1]: Dose-dependent effect
IC50 [2]: 12300 nM
IC50 [3]: 300 nM
IC50 [4]: 400 nM
Activity (Mus musculus [5]): Active
Activity (Mus musculus [6]): Non-Toxic
Activity (Mus musculus [7]): Active
Activity (Mus musculus [8]): Active
Activity (Mus musculus [9]): Active
Activity (Mus musculus [10]): Active
Activity (Mus musculus [11]): Active
Activity (Mus musculus [12]): Active
Activity (Mus musculus [13]): Active
Activity (Mus musculus [14]): Active
Activity (Mus musculus [15]): Active
Activity (Mus musculus [16]): Active
Activity (Mus musculus [17]): Non-Toxic
Activity (Mus musculus [18]): Non-Toxic
Activity (Mus musculus [19]): Non-Toxic
